Published values pooled from the literature.
Organism: Escherichia coli
Effect on: microbial growth

For `CC1(C)S[C@@H]2[C@H](NC(=O)[C@H](N)c3ccccc3)C(=O)N2[C@H]1C(=O)O`, the MIC was 5 to 10 µM (24 h).
`Cl.O=C(O)CNC(=O)c1ccc(NC(=O)c2cc(Br)c(Br)[nH]2)c(N2CCNCC2)c1` has an MIC of > 32 µg/mL (broth dilution; ATCC25922).
With `CC1CCC(C(C)C)C(OC(=O)C=Cc2ccc(O)c(O)c2)C1` (stereo not drawn) the MIC was 2 µg/mL (broth dilution; ATCC25922).
`CC(O)CSc1nnc(-c2cc3c(ccc4ccccc43)o2)n1-c1ccccc1` (stereo not drawn) has an MIC of 16000 µg/mL.
`Cc1nn(-c2ccccc2)c2c1C(c1cncs1)N(C(=O)c1ccncc1)N2` (stereo not drawn) gave an MIC of 64 µg/mL (MTCC739; 24 h).
For `Cc1[nH]c(C(=O)Nc2ccc(C(=O)NCC(=O)O)cc2N2CCN(C(=O)OC(C)(C)C)CC2)c(Cl)c1Cl`, the MIC was > 32 µg/mL (broth dilution; ATCC25922).
For `Cc1nn(-c2ccccc2)c2c1C(c1ccco1)N(C(=O)c1ccncc1)N2` (stereo not drawn), the MIC was 64 µg/mL (MTCC739; 24 h).
`O=C(C=Cc1ccc(O)c(O)c1)Oc1ccccc1` gave an MIC of 8 µg/mL (broth dilution; ATCC25922).
For `Cc1nn(-c2ccccc2)c2c1C(c1ccc(O)cc1)N(C(=O)c1ccncc1)N2` (stereo not drawn), the MIC was 16 µg/mL (MTCC739; 24 h).
The MIC of `Cl.N[C@H]1CCN(c2cc(C(=O)NCC(=O)O)ccc2NC(=O)c2cc(Br)c(Br)[nH]2)C1` is reported as > 32 µg/mL (broth dilution; ATCC25922).
For `CN(C)c1cc(NC(=O)CNC(C)(C)C)c(O)c2c1C[C@H]1C[C@H]3[C@H](N(C)C)C(O)=C(C(N)=O)C(=O)[C@@]3(O)C(O)=C1C2=O`, the MIC was ≤ 0.06 µg/mL (broth dilution).
With `O=C(O)c1cn(C2CC2)c2cc(N3CCNCC3)c(F)cc2c1=O` the MIC was 32 µg/mL (MTCC739; 24 h).
With `CC(O)CSc1nnc(Cn2cnc3c2c(=O)n(C)c(=O)n3C)n1-c1ccccc1` (stereo not drawn) the MIC was 15000 µg/mL.
For `NCC[C@H](O)C(=O)N[C@@H]1C[C@H](N)[C@@H](O[C@H]2O[C@H](CN)[C@@H](O)[C@H](O)[C@H]2O)[C@H](O)[C@H]1O[C@H]1O[C@H](CO)[C@@H](O)[C@H](N)[C@H]1O`, the MIC was ≤ 1 µg/mL (broth dilution).
`Cc1nn(-c2ccccc2)c2c1C(c1ccc([N+](=O)[O-])cc1)N(C(=O)c1ccncc1)N2` (stereo not drawn) gave an MIC of 32 µg/mL (MTCC739; 24 h).
For `CN(C)[C@@H]1C(O)=C(C(N)=O)C(=O)[C@@]2(O)C(O)=C3C(=O)c4c(O)cccc4[C@@](C)(O)[C@H]3C[C@@H]12`, the MIC was 16 µg/mL (broth dilution; ATCC25922).
`CC(C)(O/N=C(\C(=O)N[C@@H]1C(=O)N2C(C(=O)[O-])=C(C[n+]3ccccc3)CS[C@H]12)c1csc(N)n1)C(=O)O` gave an MIC of 0.125 µg/mL (broth dilution).
`O=C(N[C@H](CO)[C@H](O)c1ccc([N+](=O)[O-])cc1)C(Cl)Cl` has an MIC of 2.5 to 5 µM (24 h).
`Cc1ccc(-c2nnc(SCC(C)O)n2-c2ccccc2)cc1` (stereo not drawn) has an MIC of 12500 µg/mL.
The MIC of `Cc1[nH]c(C(=O)Nc2ccc(C(=O)NCC(=O)O)cc2N2CC[C@@H](N)C2)c(Cl)c1Cl.Cl` is reported as > 32 µg/mL (broth dilution; ATCC25922).
The MIC of `C[C@@H](O)[C@H]1C(=O)N2C(C(=O)O)=C(S[C@@H]3CN[C@H](C(=O)Nc4cccc(C(=O)O)c4)C3)[C@H](C)[C@H]12` is reported as ≤ 0.125 µg/mL (broth dilution).
For `CC(C)(C)OC(=O)N1CCN(c2cc(C(=O)NCC(=O)O)ccc2NC(=O)c2cc(Br)c(Br)[nH]2)CC1`, the MIC was > 32 µg/mL (broth dilution; ATCC25922).
`Cc1ccccc1NC(=O)C=Cc1ccc(O)c(O)c1` has an MIC of 4 µg/mL (broth dilution; ATCC25922).
For `CC(C)(O/N=C(\C(=O)N[C@@H]1C(=O)N2C(C(=O)[O-])=C(C[n+]3ccccc3)CS[C@H]12)c1csc(N)n1)C(=O)O`, the MIC was < 0.5 µg/mL (broth dilution; ATCC25922; 20 h).
`CC(C)(C)OC(=O)N[C@@H]1CCN(c2cc(C(=O)NCC(=O)O)ccc2NC(=O)c2cc(Br)c(Br)[nH]2)C1` has an MIC of > 32 µg/mL (broth dilution; ATCC25922).
With `CO/N=C(\C(=O)N[C@@H]1C(=O)N2C(C(=O)[O-])=C(C[N+]3(C)CCCC3)CS[C@H]12)c1csc(N)n1` the MIC was ≤ 0.06 µg/mL (broth dilution).
For `Cc1[nH]c(C(=O)Nc2ccc(C(=O)NCC(=O)O)cc2N2CC[C@H](NC(=O)OC(C)(C)C)C2)c(Cl)c1Cl`, the MIC was > 32 µg/mL (broth dilution; ATCC25922).
The MIC of `O=C(C=Cc1ccc(O)c(O)c1)OCc1ccccc1` is reported as 8 µg/mL (broth dilution; ATCC25922).
The MIC of `Cc1[nH]c(C(=O)Nc2ccc(C(=O)NCc3n[nH]c(=O)o3)cc2N2CCN(C(=O)OC(C)(C)C)CC2)c(Cl)c1Cl` is reported as > 32 µg/mL (broth dilution; ATCC25922).
For `C[C@@H](O)[C@H]1C(=O)N2C(C(=O)O)=C(SCCNC=N)C[C@H]12`, the MIC was ≤ 0.06 µg/mL (broth dilution).
